According to ChEMBL document CHEMBL1122396, “Antagonists of slow-reacting substance of anaphylaxis. 1. Pyrido[2,1-b]quinazolinecarboxylic acid derivatives” (J Med Chem, 1983):
Structures can show the parent of a compound that is named as a salt.

Key:
[1] = species on record: Cavia porcellus; test: Ability to prevent constrictions induced by SRS-A (slow reacting substance of anaphylaxis) in guinea pig ileum; format: functional
Summary of the method: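 Ileum segments (1.5 cm) from 200–250 g guinea pigs are held in Tyrode's solution with 10^-6 M atropine sulfate and 10^-6 M pyrilamine maleate, at 37 °C, aerated with 95% O2/5% CO2. SRS-A comes from egg albumin challenge of chopped lung from actively sensitized guinea pigs, dosed to give 50% of maximal isotonic contraction. Compound is added 3 min before challenge. Three concentrations (10–90% inhibition) are run in duplicate, and IC50 is taken from the log dose-response curve.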

[2] = species on record: Cavia porcellus; test: Ability to prevent constrictions induced by SRS-A (slow reacting substance of anaphylaxis) in guinea pig ileum at a concentration of 1x 10E-5 M; format: functional

IC50 [1] [µM]	Structure (SMILES)	inhibition at 10 µM [2] [%]
0.035	CCCc1c(OCC(O)COc2ccc3c(=O)cc(C(=O)O)oc3c2CCC)ccc(C(C)=O)c1O (stereo not drawn) [FPL-55712 SODIUM SALT]	–
1	CCN(CC)CCNC(=O)c1ccc2nc3ccc(CC(C)C)cc3c(=O)n2c1	–
2	CC(C)c1ccc2nc3ccc(C(=O)NCCN(C4CCCCC4)C4CCCCC4)cn3c(=O)c2c1	–
10	CC(C)c1ccc2nc3ccc(C(=O)NCCN(c4ccccc4)c4ccccc4)cn3c(=O)c2c1	–
1	CC(C)c1ccc2nc3ccc(C(=O)NCCN4C(C)(C)CCCC4(C)C)cn3c(=O)c2c1	–
10	CCN(CC)CCNC(=O)c1ccc2nc3ccc(C(C)(C)C)cc3c(=O)n2c1	–
1	CC(C)c1ccc2nc3ccc(C(=O)NCCN4CCC(c5ccccc5)CC4)cn3c(=O)c2c1	–
6	CC(C)c1ccc2nc3ccc(C(=O)OCCN4CCCCC4)cn3c(=O)c2c1	–
10	CCC(C)c1ccc2nc3ccc(C(=O)NCCN(CC)CC)cn3c(=O)c2c1 (stereo not drawn)	–
1	CC(C)c1ccc2nc3ccc(C(=O)NCCN(C(C)C)C(C)C)cn3c(=O)c2c1	–

Further lines, the compound ahead of its results:

Structure (SMILES)	IC50 [1] [µM]	inhibition at 10 µM [2] [%]
CC(C)c1ccc2nc3ccc(C(=O)NCCN4CCC(Cc5ccccc5)CC4)cn3c(=O)c2c1	1	–
CC(C)c1ccc2nc3ccc(C(=O)NCCNc4ccccc4)cn3c(=O)c2c1	2.5	–
CCN(CC)CCOC(=O)c1ccc2nc3ccc(OC(C)C)cc3c(=O)n2c1	–	17
CC(C)c1ccc2nc3ccc(C(=O)NCCN4CCN(C)CC4)cn3c(=O)c2c1	–	34
CC(C)c1ccc2nc3ccc(C(=O)NCCN4CCCCC4)cn3c(=O)c2c1	–	15
CCN(CC)CCOC(=O)c1ccc2nc3ccc(SC)cc3c(=O)n2c1	–	0
CCN(CC)CCCNC(=O)c1ccc2nc3ccc(C(C)C)cc3c(=O)n2c1	–	37
CCN(CC)CCOC(=O)c1ccc2nc3ccc(C(C)C)cn3c(=O)c2c1	–	5
CCN(CC)CCOC(=O)c1ccc2nc3ccc(C(C)C)cc3c(=O)n2c1	4	–
CCN(CC)CCNC(=O)c1ccc2nc3ccc(C(C)C)cn3c(=O)c2c1	–	6
CCN(CC)CCOC(=O)c1ccc2nc3ccc(OC)cc3c(=O)n2c1	–	0
CC(C)c1ccc2nc3ccc(C(=O)NCCN(C)C)cn3c(=O)c2c1	–	42
CCN(CC)CCOC(=O)c1ccc2nc3ccc(C)cc3c(=O)n2c1	–	11
CCN(CC)CCNC(=O)c1ccc2nc3ccc(C(C)C)cc3c(=O)n2c1	5	–
CCCCCOC(=O)c1ccc2nc3ccc(C(C)C)cc3c(=O)n2c1	–	10
CC(C)c1ccc2nc3ccc(C(=O)NCCN4CCN(c5ccccc5)CC4)cn3c(=O)c2c1	1	–
CCN(CC)CC(C)OC(=O)c1ccc2nc3ccc(C(C)C)cc3c(=O)n2c1 (stereo not drawn)	10	–
CC(C)c1ccc2nc3ccc(C(=O)NCCN4CCN(C(c5ccccc5)c5ccccc5)CC4)cn3c(=O)c2c1	1	–
